Experimental data as given in ChEMBL document CHEMBL4266019, “Discovery and Structure-Activity-Relationship Study of N-Alkyl-5-hydroxypyrimidinone Carboxamides as Novel Antitubercular Agents Targeting Decaprenylphosphoryl-β-d-ribose 2'-Oxidase” (J Med Chem, 2018).
Changes are numbered by the printed parent chain. Values after ≈ are worked out from the molar mass of the structure shown. Active and inactive are the calls of the source. No cut-off for these calls is given here.

Assays:
[1] = system: Mycobacterium tuberculosis; assay: Antitubercular activity against Mycobacterium tuberculosis H37Rv harboring dprE1-dprE2 mutant after 10 days in absence of anhydrotetracycline; type: functional, organism-based
How it was run: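 DprE12–TetON1 strain (H37Rv with integrated attL5 plasmid constitutively expressing dprE1, dprE2, aftA, embC) washed and diluted to OD580nm 0.01 in drug-free 7H9-based medium. Half received anhydrotetracycline 500 ng/mL. Tested against 14-point 2-fold dilutions, 1% DMSO final, at 37 °C, 5% CO2. OD580nm read at day 10. BTZ043 and TCA1 served as positive controls.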

[2] = system: T1, Decaprenylphosphoryl-beta-D-ribose oxidase (Mycobacterium tuberculosis (strain ATCC 25618 / H37Rv)), P9WJF1 [Y314H]; assay: Inhibition of DprE1 Y314H mutant in Mycobacterium tuberculosis H37Rv assessed as bacterial growth inhibition after 4 weeks
T1 sequence (whole entry): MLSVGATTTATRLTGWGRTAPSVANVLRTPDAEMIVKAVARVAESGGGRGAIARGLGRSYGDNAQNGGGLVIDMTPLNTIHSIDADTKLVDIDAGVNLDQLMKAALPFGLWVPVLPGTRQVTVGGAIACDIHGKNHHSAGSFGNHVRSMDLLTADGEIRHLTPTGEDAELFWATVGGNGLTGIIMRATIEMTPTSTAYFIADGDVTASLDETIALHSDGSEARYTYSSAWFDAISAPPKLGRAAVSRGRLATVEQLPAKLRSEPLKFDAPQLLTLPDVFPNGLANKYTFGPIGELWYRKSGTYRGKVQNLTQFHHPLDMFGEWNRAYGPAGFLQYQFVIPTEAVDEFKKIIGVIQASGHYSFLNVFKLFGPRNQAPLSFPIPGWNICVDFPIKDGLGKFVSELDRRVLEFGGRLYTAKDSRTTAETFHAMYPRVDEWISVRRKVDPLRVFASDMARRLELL
How it was run: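 Resistant mutants were selected by plating 10^7–10^9 H37Rv cells on 7H11/OADC containing 2×, 5× or 10× MIC, with drug-free plates for counts, at 37 °C for 4 weeks. Colonies from 10× MIC were regrown in 7H9/ADC and MIC-tested. Genomes were sequenced after CTAB DNA isolation.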

[3] = system: Mycobacterium tuberculosis H37Rv; assay: Ratio of MIC for inhibition of DprE1 Y314H mutant-mediated growth of Mycobacterium tuberculosis H37Rv to MIC for inhibition of DprE1-mediated growth of Mycobacterium tuberculosis H37Rv
How it was run: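 Resistant mutants were selected by plating 10^7, 10^8 and 10^9 H37Rv cells on 7H11/OADC agar containing 2×, 5× and 10× MIC of the hit compound, then incubating at 37 °C for 4 weeks. Colonies from 10× MIC plates were grown in 7H9/ADC and MIC-tested against the parental strain. Whole-genome sequencing found the DprE1 Y314H mutation.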

[4] = system: T2, Decaprenylphosphoryl-beta-D-ribose oxidase (Mycobacterium tuberculosis (strain ATCC 25618 / H37Rv)), P9WJF1 [N364S]; assay: Inhibition of DprE1 N364S mutant in Mycobacterium tuberculosis H37Rv assessed as bacterial growth inhibition after 4 weeks
T2 sequence (whole entry): T1 sequence (whole entry) with H314Y, N364S

[5] = system: T3, Decaprenylphosphoryl-beta-D-ribose oxidase (Mycobacterium tuberculosis (strain ATCC 25618 / H37Rv)), P9WJF1 [Y314C]; assay: Inhibition of DprE1 Y314C mutant in Mycobacterium tuberculosis H37Rv assessed as bacterial growth inhibition after 4 weeks
T3 sequence (whole entry): T1 sequence (whole entry) with H314C

[6] = system: T4, Decaprenylphosphoryl-beta-D-ribose oxidase (Mycobacterium tuberculosis (strain ATCC 25618 / H37Rv)), P9WJF1 [P116S]; assay: Inhibition of DprE1 P116S mutant in Mycobacterium tuberculosis H37Rv assessed as bacterial growth inhibition after 4 weeks
T4 sequence (whole entry): T1 sequence (whole entry) with P116S, H314Y

For CC(NC(=O)c1nc(Cc2ccccc2C(F)(F)F)n(C)c(=O)c1O)c1ccccc1 (centres undefined), the Activity [1] was “inactive”.

With CC[C@@H](CO)NCCN[C@@H](CC)CO the Activity [1] was “Active”.

In the case of CCOC(=O)NC(=O)c1ccsc1NC(=O)c1nc2ccccc2s1, the Activity [1] is reported as “Active”.

In the case of Cn1c(Cc2ccccc2C(F)(F)F)nc(C(=O)NCc2ccccc2)c(O)c1=O, the MIC [2] is reported as > 50 µM, the Ratio [3] is reported as > 16 and the MIC [4] is reported as 2.34 µM (≈ 0.977 µg/mL). For the same compound, the MIC [5] was 25 µM (≈ 10.4 µg/mL) and the MIC [6] was 18.8 µM (≈ 7.85 µg/mL).

In the case of C[C@H]1COC2(CCN(c3nc(=O)c4cc(C(F)(F)F)cc([N+](=O)[O-])c4s3)CC2)O1, the Activity [1] is reported as “Active”.
